ChEMBL document CHEMBL4428067, “Drug Discovery against Psoriasis: Identification of a New Potent FMS-like Tyrosine Kinase 3 (FLT3) Inhibitor, 1-(4-((1H-Pyrazolo[3,4-d]pyrimidin-4-yl)oxy)-3-fluorophenyl)-3-(5-(tert-butyl)isoxazol-3-yl)urea, That Showed Potent Activity in a Psoriatic Animal Model” (J Med Chem, 2016)
Active and inactive are the calls of the source. No cut-off for these calls is given here.

Assays:
Mus musculus [1] = species on record: Mus musculus; assay: Antipsoriatic activity in K14-VEGF transgenic mouse model of psoriasis assessed as lower right quadrant FLT3+/CD11c+/B220+ pDC cells in psoriatic plaque lesion at 0.05% applied tropically over lesion for continuous 29 days by flow cytometric analysis (reference value: 0.52%); assay type: functional
[2] = target: T1, Receptor-type tyrosine-protein kinase FLT3 (Homo sapiens, UniProt P36888); assay: Inhibition of recombinant human N-terminal GST-tagged FLT3 (564 to end residues) expressed by baculovirus in Sf21 insect cells measured after 10 mins in presence of [gamma-33P]ATP by scintillation counter method
T1 sequence (P36888 whole entry): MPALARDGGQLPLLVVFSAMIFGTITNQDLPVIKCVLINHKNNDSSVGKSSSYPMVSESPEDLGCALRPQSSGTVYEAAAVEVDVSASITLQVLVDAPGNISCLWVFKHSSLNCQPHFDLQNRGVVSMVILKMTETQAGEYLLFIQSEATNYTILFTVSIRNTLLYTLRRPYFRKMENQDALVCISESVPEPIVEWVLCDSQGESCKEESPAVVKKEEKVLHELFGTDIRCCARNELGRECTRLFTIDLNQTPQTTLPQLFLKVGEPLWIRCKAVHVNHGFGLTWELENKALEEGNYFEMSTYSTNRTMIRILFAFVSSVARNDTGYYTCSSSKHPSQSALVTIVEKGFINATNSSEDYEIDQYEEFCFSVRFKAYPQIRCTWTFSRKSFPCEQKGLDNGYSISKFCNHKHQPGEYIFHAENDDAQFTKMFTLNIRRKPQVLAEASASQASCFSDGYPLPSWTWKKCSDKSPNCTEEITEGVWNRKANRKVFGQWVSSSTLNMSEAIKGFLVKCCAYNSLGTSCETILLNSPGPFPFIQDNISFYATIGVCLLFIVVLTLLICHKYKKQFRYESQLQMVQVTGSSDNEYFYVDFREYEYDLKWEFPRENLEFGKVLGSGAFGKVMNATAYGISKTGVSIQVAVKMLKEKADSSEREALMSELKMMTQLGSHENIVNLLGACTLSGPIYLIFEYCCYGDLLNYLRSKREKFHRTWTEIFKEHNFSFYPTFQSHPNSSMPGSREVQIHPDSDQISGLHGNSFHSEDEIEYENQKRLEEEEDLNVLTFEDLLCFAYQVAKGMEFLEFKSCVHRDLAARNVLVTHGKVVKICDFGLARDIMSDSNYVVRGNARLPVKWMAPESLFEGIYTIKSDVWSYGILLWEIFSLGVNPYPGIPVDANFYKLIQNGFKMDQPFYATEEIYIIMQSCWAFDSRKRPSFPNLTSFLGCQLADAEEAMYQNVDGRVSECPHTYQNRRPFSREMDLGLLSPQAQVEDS

Mus musculus [3] = species on record: Mus musculus; assay: Antipsoriatic activity in K14-VEGF transgenic mouse model of psoriasis assessed as decrease in STAT3 phosphorylation in psoriatic lesion at 0.05% applied tropically over lesion for continuous 29 days by immunohistochemical analysis relative to vehicle control; assay type: functional; design: scale not given: the % may be the effect or the level left
How it was run: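 K14-VEGF mice were treated topically with 0.05% cream or vehicle for 29 days, n=3 per group. Ear skin was paraffin-embedded, cut into 4-µm sections and immunostained. Staining was quantified in 5 random fields, reported as mean ± SD.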

Mus musculus [4] = species on record: Mus musculus; assay: Antipsoriatic activity in K14-VEGF transgenic mouse model of psoriasis assessed as lower left quadrant FLT3+/CD11c+/MHC-II+ mDC cells in psoriatic plaque lesion at 0.05% applied tropically over lesion for continuous 29 days by flow cytometric analysis (reference value: 1.09%)
Mus musculus [5] = species on record: Mus musculus; assay: Antipsoriatic activity in K14-VEGF transgenic mouse model of psoriasis assessed as upper left quadrant FLT3+/CD11c+/B220+ pDC cells in psoriatic plaque lesion at 0.05% applied tropically over lesion for continuous 29 days by flow cytometric analysis (reference value: 36.1%); assay type: functional
Mus musculus [6] = species on record: Mus musculus; assay: Antipsoriatic activity in K14-VEGF transgenic mouse model of psoriasis assessed as upper left quadrant DC cells expressing FLT3 and CD11c in psoriatic plaque lesion at 0.05% applied tropically over lesion for continuous 29 days by flow cytometric analysis (reference value: 8.83%); assay type: functional
Mus musculus [7] = species on record: Mus musculus; assay: Antipsoriatic activity in K14-VEGF transgenic mouse model of psoriasis assessed as decrease in DC cells expressing FLT3 and CD11c in psoriatic lesion at 0.05% applied tropically over lesion for continuous 29 days by flow cytometric analysis relative to control; assay type: functional
[8] = target: T2, Receptor-type tyrosine-protein kinase FLT3 (Mus musculus) (UniProt Q00342); assay: Inhibition of FLT3 in mouse BMDCs assessed as suppression of STAT5 phosphorylation at 10 and 100 nM treated on day 9 post 9 days of FLT3L-stimulation measured after 1 hr by Western blot analysis
T2 sequence (whole entry): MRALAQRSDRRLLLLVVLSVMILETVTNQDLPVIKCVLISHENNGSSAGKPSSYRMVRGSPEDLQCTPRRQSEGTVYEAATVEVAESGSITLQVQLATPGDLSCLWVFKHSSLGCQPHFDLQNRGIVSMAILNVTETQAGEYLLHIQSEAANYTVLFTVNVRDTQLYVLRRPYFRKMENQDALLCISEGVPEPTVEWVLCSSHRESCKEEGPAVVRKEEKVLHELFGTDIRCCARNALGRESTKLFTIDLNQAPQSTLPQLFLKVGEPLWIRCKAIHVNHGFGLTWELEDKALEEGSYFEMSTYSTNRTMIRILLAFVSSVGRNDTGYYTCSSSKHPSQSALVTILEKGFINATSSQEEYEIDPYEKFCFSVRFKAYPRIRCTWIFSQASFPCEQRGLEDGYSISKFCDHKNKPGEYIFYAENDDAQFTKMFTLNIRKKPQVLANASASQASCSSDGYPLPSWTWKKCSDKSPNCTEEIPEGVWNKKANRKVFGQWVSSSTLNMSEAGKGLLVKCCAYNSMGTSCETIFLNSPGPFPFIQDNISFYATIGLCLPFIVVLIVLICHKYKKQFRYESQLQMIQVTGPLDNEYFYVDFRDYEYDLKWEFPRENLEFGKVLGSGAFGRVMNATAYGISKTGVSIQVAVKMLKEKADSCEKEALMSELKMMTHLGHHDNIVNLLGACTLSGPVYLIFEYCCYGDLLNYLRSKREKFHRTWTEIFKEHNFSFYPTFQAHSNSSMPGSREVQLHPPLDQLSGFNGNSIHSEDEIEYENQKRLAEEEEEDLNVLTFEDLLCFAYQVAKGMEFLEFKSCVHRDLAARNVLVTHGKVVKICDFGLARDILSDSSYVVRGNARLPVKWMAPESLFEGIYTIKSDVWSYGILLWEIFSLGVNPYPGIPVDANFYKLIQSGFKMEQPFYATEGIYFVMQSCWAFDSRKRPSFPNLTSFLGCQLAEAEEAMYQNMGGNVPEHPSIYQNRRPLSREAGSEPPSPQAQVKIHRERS
How it was run: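 Bone marrow cells were cultured 9 days with FLT3L in supplemented RPMI-1640, then exposed to compound or 0.1% DMSO for 1 h on day 9. Whole cells were lysed and immunoblotted with rabbit antibodies to STAT3, STAT5, pSTAT3 and pSTAT5. Three independent experiments.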

IC50 [2]: 5 nM
inhibition [8]: Active
Compound: CC(C)(C)c1cc(NC(=O)Nc2ccc(Oc3ncnc4[nH]ncc34)c(F)c2)no1
Activity (Mus musculus [1]): 0%
Activity (Mus musculus [3]): 64%
Activity (Mus musculus [4]): 1.54%
Activity (Mus musculus [5]): 9.6%
Activity (Mus musculus [6]): 5.18%
inhibition (INH) (Mus musculus [7]): 69.6%
